The source of these data is ChEMBL document CHEMBL1828601, “Small molecule peptidomimetic inhibitors of importin α/β mediated nuclear transport” (Bioorg Med Chem, 2010).

Calls of active or inactive are those of the source. No rule for the calls is given here.

The subject of assay [1] is FGM. The experiment in a line: Inhibition of importin alpha/beta-mediated nuclear transportation of Alexa555-BSA-NLS in human FGM cell nucleus at 500 uM after 30 mins by fluorescence microscopy. It counts as cell-based.
For assay [2], the system named is FGM. The experiment in a line: Inhibition of importin alpha/beta-mediated nuclear transportation of Alexa555-GST-M9 in human FGM cell nucleus at 500 uM after 30 mins by fluorescence microscopy. It counts as cell-based. The gist of the method: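 Transportin-dependent import measured the same way in permeabilized FGM cells, with 0.5 μM Alexa555-GST-M9 cargo in place of BSA-NLS. Conditions: 3 mg/ml HeLa cytosol, ATP-regenerating system, 0.2 mM GTP, 1% DMSO, 30 min at 30°C. Positive control was 1 mg/ml WGA. Nuclear cargo fluorescence quantified per nucleus by automated imaging.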

For the compound `NCCCCNC(=O)[C@@H]1CN(C(=O)[C@@H](N)CCCCN)C[C@H]1C(=O)NCCc1ccc2ccccc2c1`, the inhibition entry in the assay on FGM [1] and in the assay with FGM [2] was “inactive” throughout.
On to `N[C@@H](CO)C(=O)Nc1ccc(C(=O)N[C@@H](CCc2ccccc2)C(=O)O)cc1OCc1ccc(Cl)cc1`, for which the inhibition entry with FGM [1] and in the assay with FGM [2] was “Active” throughout.
On to `C[C@@H](O)[C@H](N)C(=O)N1C[C@@H](C(=O)NCCc2c[nH]cn2)[C@H](C(=O)NCCc2c[nH]c3ccccc23)C1`, for which the inhibition entry in the assay with FGM [1] and in the assay with FGM [2] was “inactive” in each case.
Regarding `CC[C@@H](C)[C@H](NC(=O)c1ccc(NC(=O)[C@@H](N)CCCCN)c(OCc2c[nH]cn2)c1)C(=O)O`, the inhibition result with FGM [1] and in the assay on FGM [2] was “inactive” throughout.
For `NCCCC[C@H](N)C(=O)Nc1ccc(C(=O)N[C@@H](CCc2ccccc2)C(=O)O)cc1OCc1ccc(Cl)cc1`, the inhibition result in the assay with FGM [1] and in the assay with FGM [2] was “inactive” each time.
In the case of `NCCCCNC(=O)[C@@H]1CN(C(=O)[C@@H](N)CC(N)=O)C[C@H]1C(=O)NCCc1ccc2ccccc2c1`, the inhibition result in the assay on FGM [1] and with FGM [2] was “inactive” in each case.
In the case of `NCCCC[C@H](N)C(=O)N1C[C@@H](C(=O)NCCc2c[nH]cn2)[C@H](C(=O)NCCc2c[nH]c3ccccc23)C1`, the inhibition result in the assay with FGM [1] and with FGM [2] was “inactive” in each case.
Turning to `C[C@@H](O)[C@H](N)C(=O)Nc1ccc(C(=O)N[C@@H](CCc2ccccc2)C(=O)O)cc1OCc1ccc(Cl)cc1`, the inhibition result with FGM [1] and with FGM [2] was “inactive” each time.
With `CC[C@@H](C)[C@H](NC(=O)c1ccc(NC(=O)[C@@H](N)CC(=O)O)c(OCc2c[nH]cn2)c1)C(=O)O`, the inhibition result in the assay with FGM [1] and with FGM [2] was “inactive” each time.
Consider `C[C@H](N)C(=O)Nc1ccc(C(=O)N[C@@H](CCc2ccccc2)C(=O)O)cc1OCc1ccc(Cl)cc1`, for which the inhibition result in the assay with FGM [1] and in the assay on FGM [2] was “Active” throughout.
Turning to `CC[C@H](C)[C@H](N)C(=O)N1C[C@@H](C(=O)NCCCCN)[C@H](C(=O)NCCc2ccc3ccccc3c2)C1`, the inhibition entry with FGM [1] and in the assay on FGM [2] was “inactive” throughout.
Regarding `N[C@@H](CCc1ccccc1)C(=O)N1C[C@@H](C(=O)NCCc2c[nH]cn2)[C@H](C(=O)NCCc2c[nH]c3ccccc23)C1`, the inhibition entry with FGM [1] and with FGM [2] was “Active” each time.
For `C[C@H](N)C(=O)N1C[C@@H](C(=O)NCCCCN)[C@H](C(=O)NCCc2ccc3ccccc3c2)C1`, the inhibition result in the assay with FGM [1] and with FGM [2] was “inactive” in each case.
Take `CC[C@H](C)[C@H](NC(=O)c1ccc(NC(=O)[C@@H](N)Cc2c[nH]c3ccccc23)c(OCc2c[nH]cn2)c1)C(=O)O`: the inhibition result with FGM [1] and in the assay on FGM [2] was “inactive” in each case.
As for `N[C@@H](Cc1ccc2ccccc2c1)C(=O)Nc1ccc(C(=O)N[C@@H](CCc2ccccc2)C(=O)O)cc1OCc1ccc(Cl)cc1`, the inhibition result in the assay with FGM [1] and in the assay with FGM [2] was “inactive” in each case.
As to `N[C@@H](CCc1ccc(O)cc1)C(=O)N1C[C@@H](C(=O)NCCc2c[nH]cn2)[C@H](C(=O)NCCc2c[nH]c3ccccc23)C1`, the inhibition result in the assay with FGM [1] and with FGM [2] was “inactive” each time.
`CC[C@H](C)[C@H](NC(=O)c1ccc(NC(=O)CN)c(OCc2c[nH]cn2)c1)C(=O)O`: the inhibition entry with FGM [1] and in the assay on FGM [2] was “inactive” each time.
For the compound `CSCC[C@H](N)C(=O)N1C[C@@H](C(=O)NCCCCN)[C@H](C(=O)NCCc2ccc3ccccc3c2)C1`, the inhibition entry in the assay on FGM [1] and in the assay on FGM [2] was “inactive” throughout.
As for `N[C@@H](Cc1ccc(O)cc1)C(=O)N1C[C@@H](C(=O)NCCc2c[nH]cn2)[C@H](C(=O)NCCc2c[nH]c3ccccc23)C1`, the inhibition entry with FGM [1] and in the assay on FGM [2] was “Active” throughout.
For `N[C@@H](Cc1ccccc1)C(=O)Nc1ccc(C(=O)N[C@@H](CCc2ccccc2)C(=O)O)cc1OCc1ccc(Cl)cc1`, the inhibition result in the assay on FGM [1] and in the assay on FGM [2] was “Active” in each case.
Take `CC[C@H](C)[C@H](NC(=O)c1ccc(NC(=O)[C@@H](N)CCc2ccccc2)c(OCc2c[nH]cn2)c1)C(=O)O`: the inhibition result with FGM [1] and in the assay with FGM [2] was “Active” each time.
Regarding `N[C@@H](CC(=O)O)C(=O)Nc1ccc(C(=O)N[C@@H](CCc2ccccc2)C(=O)O)cc1OCc1ccc(Cl)cc1`, the inhibition entry in the assay with FGM [1] and with FGM [2] was “Active” each time.
`CC[C@H](C)[C@H](N)C(=O)N1C[C@@H](C(=O)NCCc2c[nH]cn2)[C@H](C(=O)NCCc2c[nH]c3ccccc23)C1`: the inhibition result in the assay with FGM [1] and in the assay with FGM [2] was “Active” throughout.
Consider `CC[C@@H](C)[C@H](NC(=O)c1ccc(NC(=O)[C@@H](N)[C@@H](C)O)c(OCc2c[nH]cn2)c1)C(=O)O`, for which the inhibition entry with FGM [1] and in the assay with FGM [2] was “inactive” each time.
`NCCCCNC(=O)[C@@H]1CN(C(=O)[C@@H](N)Cc2c[nH]c3ccccc23)C[C@H]1C(=O)NCCc1ccc2ccccc2c1`: the inhibition result in the assay on FGM [1] and in the assay with FGM [2] was “Active” throughout.
With `NCCCCNC(=O)[C@@H]1CN(C(=O)[C@@H](N)CCc2ccccc2)C[C@H]1C(=O)NCCc1ccc2ccccc2c1`, the inhibition entry with FGM [1] and in the assay with FGM [2] was “inactive” throughout.
For `N[C@@H](CO)C(=O)N1C[C@@H](C(=O)NCCc2c[nH]cn2)[C@H](C(=O)NCCc2c[nH]c3ccccc23)C1`, the inhibition entry in the assay with FGM [1] and with FGM [2] was “inactive” throughout.
For `N[C@@H](Cc1cnc[nH]1)C(=O)N1C[C@@H](C(=O)NCCc2c[nH]cn2)[C@H](C(=O)NCCc2c[nH]c3ccccc23)C1`, the inhibition result in the assay with FGM [1] and with FGM [2] was “inactive” in each case.
For `NCC(=O)Nc1ccc(C(=O)N[C@@H](CCc2ccccc2)C(=O)O)cc1OCc1ccc(Cl)cc1`, the inhibition result in the assay with FGM [1] and with FGM [2] was “inactive” throughout.
With `NCCCCNC(=O)[C@@H]1CN(C(=O)[C@@H](N)Cc2cnc[nH]2)C[C@H]1C(=O)NCCc1ccc2ccccc2c1`, the inhibition entry with FGM [1] and in the assay with FGM [2] was “inactive” throughout.
On to `N[C@@H](Cc1ccc(Cl)cc1)C(=O)N1C[C@@H](C(=O)NCCc2c[nH]cn2)[C@H](C(=O)NCCc2c[nH]c3ccccc23)C1`, for which the inhibition entry in the assay with FGM [1] and in the assay on FGM [2] was “Active” in each case.
As for `CC[C@H](N)C(=O)Nc1ccc(C(=O)N[C@H](C(=O)O)[C@@H](C)CC)cc1OCc1c[nH]cn1`, the inhibition result in the assay with FGM [1] and in the assay on FGM [2] was “inactive” throughout.
Regarding `CC[C@H](C)[C@H](NC(=O)c1ccc(NC(=O)[C@@H](N)CCSC)c(OCc2c[nH]cn2)c1)C(=O)O`, the inhibition result in the assay on FGM [1] and with FGM [2] was “inactive” in each case.
For `COc1ccc(C[C@H](N)C(=O)Nc2ccc(C(=O)N[C@@H](CCc3ccccc3)C(=O)O)cc2OCc2ccc(Cl)cc2)cc1`, the inhibition result with FGM [1] and in the assay on FGM [2] was “inactive” in each case.
In the case of `COc1ccc(C[C@H](N)C(=O)N2C[C@@H](C(=O)NCCCCN)[C@H](C(=O)NCCc3ccc4ccccc4c3)C2)cc1`, the inhibition result in the assay with FGM [1] and with FGM [2] was “inactive” throughout.
Take `CC(C)C[C@H](N)C(=O)Nc1ccc(C(=O)N[C@@H](CCc2ccccc2)C(=O)O)cc1OCc1ccc(Cl)cc1`: the inhibition result with FGM [1] and in the assay with FGM [2] was “Active” in each case.
As for `CC[C@@H](C)[C@H](NC(=O)c1ccc(NC(=O)[C@@H](N)Cc2c[nH]cn2)c(OCc2c[nH]cn2)c1)C(=O)O`, the inhibition result with FGM [1] and in the assay with FGM [2] was “Active” throughout.
As for `NCCCCNC(=O)[C@@H]1CN(C(=O)[C@@H](N)Cc2ccc(O)cc2)C[C@H]1C(=O)NCCc1ccc2ccccc2c1`, the inhibition result in the assay on FGM [1] and in the assay with FGM [2] was “inactive” each time.
With `N[C@@H](Cc1c[nH]c2ccccc12)C(=O)N1C[C@@H](C(=O)NCCc2c[nH]cn2)[C@H](C(=O)NCCc2c[nH]c3ccccc23)C1`, the inhibition result in the assay on FGM [1] and in the assay on FGM [2] was “Active” each time.
As to `N[C@@H](CCc1ccccc1)C(=O)Nc1ccc(C(=O)N[C@@H](CCc2ccccc2)C(=O)O)cc1OCc1ccc(Cl)cc1`, the inhibition result in the assay on FGM [1] and in the assay with FGM [2] was “Active” in each case.
As to `CC[C@@H](C)[C@H](N)C(=O)Nc1ccc(C(=O)N[C@H](C(=O)O)[C@@H](C)CC)cc1OCc1c[nH]cn1`, the inhibition entry with FGM [1] and in the assay with FGM [2] was “inactive” in each case.
On to `CC[C@H](C)[C@H](NC(=O)c1ccc(NC(=O)[C@H](C)N)c(OCc2c[nH]cn2)c1)C(=O)O`, for which the inhibition result in the assay with FGM [1] and in the assay on FGM [2] was “inactive” throughout.
As to `N[C@@H](Cc1ccc(Cl)cc1)C(=O)Nc1ccc(C(=O)N[C@@H](CCc2ccccc2)C(=O)O)cc1OCc1ccc(Cl)cc1`, the inhibition entry with FGM [1] and in the assay with FGM [2] was “inactive” throughout.
`CC(C)C[C@H](N)C(=O)N1C[C@@H](C(=O)NCCc2c[nH]cn2)[C@H](C(=O)NCCc2c[nH]c3ccccc23)C1`: the inhibition entry with FGM [1] and in the assay with FGM [2] was “inactive” in each case.
Consider `N[C@@H](Cc1c[nH]c2ccccc12)C(=O)Nc1ccc(C(=O)N[C@@H](CCc2ccccc2)C(=O)O)cc1OCc1ccc(Cl)cc1`, for which the inhibition result in the assay with FGM [1] and in the assay with FGM [2] was “Active” in each case.
Turning to `COc1ccc(C[C@H](N)C(=O)N2C[C@@H](C(=O)NCCc3c[nH]cn3)[C@H](C(=O)NCCc3c[nH]c4ccccc34)C2)cc1`, the inhibition result with FGM [1] and with FGM [2] was “Active” throughout.
With `CC[C@@H](C)[C@H](NC(=O)c1ccc(NC(=O)[C@@H](N)CO)c(OCc2c[nH]cn2)c1)C(=O)O`, the inhibition entry in the assay on FGM [1] and with FGM [2] was “Active” throughout.
